This is an account of results in ChEMBL document CHEMBL1153089, “Synthesis, antibacterial activities and molecular docking studies of peptide and Schiff bases as targeted antibiotics” (Bioorg Med Chem, 2009).

Values after ≈ are worked out from the molar mass of the structure shown. A value given as a limit tells only on which side of the number the result lay.

For assay [1], the target named is T1, 3-oxoacyl-[acyl-carrier-protein] synthase 3 (Escherichia coli, UniProt C3TDZ2).
T1 sequence (C3TDZ2 whole entry): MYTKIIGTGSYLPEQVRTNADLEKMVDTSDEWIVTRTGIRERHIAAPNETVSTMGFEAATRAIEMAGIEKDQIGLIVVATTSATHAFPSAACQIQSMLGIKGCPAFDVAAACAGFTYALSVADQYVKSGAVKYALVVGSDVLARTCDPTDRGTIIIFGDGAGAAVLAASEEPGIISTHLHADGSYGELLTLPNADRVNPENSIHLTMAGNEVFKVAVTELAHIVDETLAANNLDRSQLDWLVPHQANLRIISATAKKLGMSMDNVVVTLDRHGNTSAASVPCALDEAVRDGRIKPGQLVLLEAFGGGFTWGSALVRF
The experiment in a line: Inhibition of Escherichia coli Beta-ketoacyl-ACP synthase III expressed in Escherichia coli BL21 (DE3) by liquid scintillation counting. In a few lines: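 His-tagged E. coli KAS III from pET30 in BL21(DE3), purified on Ni-NTA and stored in 20 mM Tris pH 7.6, 100 mM NaCl, 1 mM DTT, 20% glycerol. The radiometric assay precipitated product with ice-cold 10% TCA and redissolved it in 0.5 M NaOH. ³H incorporation was counted by liquid scintillation. Inhibitors were added from DMSO stock, with final DMSO ≤2%. IC50 was determined.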

The next assay has as its system Bacillus subtilis. The experiment in a line: Antimicrobial activity against Bacillus subtilis ATCC 6633 after 24 hrs by MTT assay. The settings on record: ATCC 6633, 24 h. The assay is classed as functional. The gist of the method:
(§1)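 MIC by broth microdilution in Mueller–Hinton medium. Compounds were serially diluted in DMSO in the medium. Inoculum was about 10⁵ cfu/mL. Plates were incubated at 37 °C for 24 h. MIC was read visually with MTT colorimetric staining.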

The next assay relates to Escherichia coli. The experiment in a line: Antimicrobial activity against Escherichia coli ATCC 35218 after 24 hrs by MTT assay. The assay is classed as functional. The settings on record: ATCC 35218, 24 h. In a few lines:
as §1

The next assay deals with Staphylococcus aureus. The experiment in a line: Antimicrobial activity against Staphylococcus aureus ATCC 6538 after 24 hrs by MTT assay. The assay is classed as functional. The settings on record: ATCC 6538, 24 h. In a few lines: as §1
(In general: Tetrazolium dyes change colour on reduction, which living cells bring about.)

In the next assay the test system is Pseudomonas aeruginosa. The assay can be described thus: Antimicrobial activity against Pseudomonas aeruginosa ATCC 13525 after 24 hrs by MTT assay. The assay is classed as functional. The settings on record: ATCC 13525, 24 h. In a few lines: as §1

With `Oc1ccccc1/C=N/CCCCCC/N=C/c1ccccc1O`, the half-maximal inhibitory concentration (IC50) in assay [1] was 44.6 µM.

The compound `O=C(NCCCCCCNC(=O)c1ccccc1O)c1ccccc1O` showed an IC50 in assay [1] of more than 140 µM.

`O=C(NCCCNC(=O)c1ccccc1O)c1ccccc1O`: half-maximal inhibition in assay [1] (IC50) required 41.8 µM.

Regarding `O=C(NCC/N=C/c1cc(I)ccc1O)c1ccccc1O`, the MIC with Bacillus subtilis is more than 50 µg/mL; in the assay on Escherichia coli, 25 µg/mL (≈ 60.9 µM); in the assay with Staphylococcus aureus it was 25 µg/mL (≈ 60.9 µM); against Pseudomonas aeruginosa it was more than 50 µg/mL. Moreover, the half-inhibitory concentration (IC50) in assay [1] is 2.75 µM.

As to `O=C(NCC/N=C/c1cc(Cl)cc(Cl)c1O)c1ccccc1O`, the MIC against Bacillus subtilis is 3.13 µg/mL (≈ 8.86 µM); with Escherichia coli it was 1.56 µg/mL (≈ 4.42 µM); in the assay on Staphylococcus aureus, more than 50 µg/mL; in the assay with Pseudomonas aeruginosa, more than 50 µg/mL. Moreover, in assay [1], the concentration for half-maximal inhibition (IC50) is 7.08 µM.

Regarding `O=C(NCCCC/N=C/c1cc(Br)ccc1O)c1ccccc1O`, 16 µM corresponded to half-maximal inhibition in assay [1] (IC50).

With `O=C(NCCCCCC/N=C/c1cc(F)ccc1O)c1ccccc1O`, in assay [1], the half-inhibitory concentration (IC50) is 112 µM.

Take `Oc1ccccc1/C=N/CCC/N=C/c1ccccc1O`: half-maximal inhibition in assay [1] (IC50) required 43.4 µM.

As to `O=C(NCC/N=C/c1cc(Br)ccc1O)c1ccccc1O`, in assay [1], the IC50 is 17.1 µM.

`O=C(NCCCC/N=C/c1cc(F)ccc1O)c1ccccc1O`: in assay [1], the IC50 was 19.2 µM.

`O=C(NCC/N=C/c1cc(Cl)ccc1O)c1ccccc1O` had a concentration for half-maximal inhibition (IC50) in assay [1] of 8.69 µM.

Compound `O=C(NCCCCNC(=O)c1ccccc1O)c1ccccc1O` showed an IC50 in assay [1] of 38.3 µM.

With `Oc1ccccc1/C=N/CCCC/N=C/c1ccccc1O`, the IC50 in assay [1] is 44 µM.

Regarding `O=C(NCCCCCC/N=C/c1cc(Cl)cc(Cl)c1O)c1ccccc1O`, the 50% inhibitory concentration (IC50) in assay [1] was more than 122 µM.

As to `O=C(NCC/N=C/c1cc(Br)cc(Br)c1O)c1ccccc1O`, the MIC against Bacillus subtilis was found to be 1.56 µg/mL (≈ 3.53 µM); with Escherichia coli, 6.25 µg/mL (≈ 14.1 µM); against Staphylococcus aureus, 12.5 µg/mL (≈ 28.3 µM); against Pseudomonas aeruginosa it was 12.5 µg/mL (≈ 28.3 µM). Half-maximal inhibition in assay [1] (IC50) was put at 1.22 µM.

Take `O=C(NCC/N=C/c1cc(I)cc(I)c1O)c1ccccc1O`: the IC50 in assay [1] is 23.7 µM.

In the case of `O=C(NCCCCCC/N=C/c1cc(Br)ccc1O)c1ccccc1O`, in assay [1], the midpoint of inhibition, the IC50, lay at 29.9 µM.

`O=C(NCCC/N=C/c1c(O)ccc2ccccc12)c1ccccc1O`: the minimal inhibitory concentration (MIC) in the assay with Bacillus subtilis was 25 µg/mL (≈ 71.8 µM); in the assay on Escherichia coli it was more than 50 µg/mL; against Staphylococcus aureus it was 25 µg/mL (≈ 71.8 µM); in the assay with Pseudomonas aeruginosa, 12.5 µg/mL (≈ 35.9 µM). The compound also showed a 50% inhibitory concentration (IC50) in assay [1] of 8.61 µM.

`Oc1ccccc1/C=N/CC/N=C/c1ccccc1O`: the IC50 in assay [1] is more than 186 µM.

Regarding `O=C(NCCC/N=C/c1ccccc1O)c1ccccc1O`, the IC50 in assay [1] was 41.9 µM.

On to `O=C(NCCCCCC/N=C/c1ccccc1O)c1ccccc1O`, for which half-maximal inhibition in assay [1] (IC50) required 65.1 µM.

In assay [1], `O=C(NCCCCCC/N=C/c1cc(Br)cc(Br)c1O)c1ccccc1O` gave an IC50 of 12.5 µM.

Compound `O=C(NCCCCCC/N=C/c1cc(I)cc(I)c1O)c1ccccc1O` gave an IC50 in assay [1] of 25.8 µM.

The compound `O=C(NCCCCCC/N=C/c1c(O)ccc2ccccc12)c1ccccc1O` came in with a 50% inhibitory concentration (IC50) in assay [1] of more than 128 µM.

`O=C(NCCC/N=C/c1cc(Cl)cc(Cl)c1O)c1ccccc1O`: 7.49 µM corresponded to half-maximal inhibition in assay [1] (IC50).

In assay [1], `O=C(NCCC/N=C/c1cc(Br)cc(Br)c1O)c1ccccc1O` gave an IC50 of 13.8 µM.

Compound `O=C(NCC/N=C/c1ccccc1O)c1ccccc1O` gave a half-maximal inhibitory concentration (IC50) in assay [1] of 25.5 µM.

Consider `O=C(NCCC/N=C/c1cc(F)ccc1O)c1ccccc1O`, for which the minimal inhibitory concentration (MIC) is 25 µg/mL (≈ 79 µM) in the assay on Bacillus subtilis, 3.13 µg/mL (≈ 9.89 µM) with Escherichia coli, 1.56 µg/mL (≈ 4.93 µM) against Staphylococcus aureus and 1.56 µg/mL (≈ 4.93 µM) against Pseudomonas aeruginosa. Also, it took 5.56 µM to reach half-maximal inhibition in assay [1] (IC50).

In the case of `O=C(NCC/N=C/c1c(O)ccc2ccccc12)c1ccccc1O`, the IC50 in assay [1] is 29.2 µM.

For the compound `O=C(NCCNC(=O)c1ccccc1O)c1ccccc1O`, in assay [1], the IC50 was 55 µM.

In assay [1], `O=C(NCCCCCC/N=C/c1cc(I)ccc1O)c1ccccc1O` had a half-maximal inhibitory concentration (IC50) of 56.9 µM.

In assay [1], `O=C(NCCC/N=C/c1cc(I)cc(I)c1O)c1ccccc1O` showed a 50% inhibitory concentration (IC50) of 23.5 µM.

Take `O=C(NCCC/N=C/c1cc(I)ccc1O)c1ccccc1O`: the MIC in the assay on Bacillus subtilis was 25 µg/mL (≈ 58.9 µM); with Escherichia coli, 3.13 µg/mL (≈ 7.38 µM); against Staphylococcus aureus it was more than 50 µg/mL; with Pseudomonas aeruginosa, 6.25 µg/mL (≈ 14.7 µM). This compound also gave a half-maximal inhibitory concentration (IC50) in assay [1] of 3.54 µM.

On to `O=C(NCC/N=C/c1cc(F)ccc1O)c1ccccc1O`, for which the IC50 in assay [1] was 34.2 µM.

Regarding `O=C(NCCCC/N=C/c1ccccc1O)c1ccccc1O`, the midpoint of inhibition in assay [1], the IC50, lay at 43.4 µM.

In the case of `O=C(NCCC/N=C/c1cc(Br)ccc1O)c1ccccc1O`, the MIC in the assay on Bacillus subtilis was 1.56 µg/mL (≈ 4.14 µM); in the assay with Escherichia coli it was 0.39 µg/mL (≈ 1.03 µM); against Staphylococcus aureus it was 3.13 µg/mL (≈ 8.3 µM); against Pseudomonas aeruginosa, 3.13 µg/mL (≈ 8.3 µM). Half-maximal inhibition in assay [1] (IC50) required 0.875 µM.

`O=C(NCCCC/N=C/c1cc(Cl)cc(Cl)c1O)c1ccccc1O`: the half-inhibitory concentration (IC50) in assay [1] was 7.74 µM.

In turn, `O=C(NCCCC/N=C/c1cc(Br)cc(Br)c1O)c1ccccc1O` showed an IC50 in assay [1] of 6.61 µM.

`O=C(NCCCC/N=C/c1cc(I)cc(I)c1O)c1ccccc1O` gave an IC50 in assay [1] of 11.1 µM.

In assay [1], `O=C(NCCCC/N=C/c1c(O)ccc2ccccc12)c1ccccc1O` had a 50% inhibitory concentration (IC50) of 8.55 µM.

Regarding `O=C(NCCCC/N=C/c1cc(Cl)ccc1O)c1ccccc1O`, the MIC in the assay with Bacillus subtilis is 25 µg/mL (≈ 72.1 µM); against Escherichia coli, more than 50 µg/mL; in the assay on Staphylococcus aureus, 25 µg/mL (≈ 72.1 µM); against Pseudomonas aeruginosa it was 12.5 µg/mL (≈ 36 µM). This compound also gave an IC50 in assay [1] of 6.69 µM.

In turn, `O=C(NCCCCCC/N=C/c1cc(Cl)ccc1O)c1ccccc1O` had an IC50 in assay [1] of 26.7 µM.

For the compound `O=C(NCCC/N=C/c1cc(Cl)ccc1O)c1ccccc1O`, the minimum inhibitory concentration (MIC) is more than 50 µg/mL against Bacillus subtilis, 25 µg/mL (≈ 75.1 µM) against Escherichia coli, more than 50 µg/mL against Staphylococcus aureus and more than 50 µg/mL with Pseudomonas aeruginosa. Besides, the concentration for half-maximal inhibition (IC50) in assay [1] was 4.93 µM.

`O=C(NCCCC/N=C/c1cc(I)ccc1O)c1ccccc1O`: the minimum inhibitory concentration (MIC) in the assay with Bacillus subtilis is 1.56 µg/mL (≈ 3.56 µM); with Escherichia coli, 6.25 µg/mL (≈ 14.3 µM); against Staphylococcus aureus it was more than 50 µg/mL; with Pseudomonas aeruginosa it was 3.13 µg/mL (≈ 7.14 µM). The half-inhibitory concentration (IC50) in assay [1] was 1.48 µM.

One may read the IC50 as the point on the concentration scale where inhibition reaches its midpoint. Read a high IC50 as a need for much substance. As usually defined, the MIC is the smallest concentration in the dilution series that meets the test's criterion for growth inhibition.
